The target in test [1] is 11-beta-hydroxysteroid dehydrogenase 1 (Homo sapiens, UniProt P28845). The experiment in a line: Inhibition of human 11beta-HSD1 overexpressed in microsomal fraction of HEK293 cells assessed as formation of [3H]-cortisol from [3H]-cortisone by scintillation proximity assay in presence of NADPH. The format is cell-based. An outline of the steps:
(§1)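 Full-length human or murine 11β-HSD1 cDNA cloned into pcDNA3 and stably transfected into HEK-293 cells, selected with G418 (700 μg/mL). Microsomal fraction used as enzyme source. Microsomes incubated with NADPH, [3H]cortisone and compound. [3H]cortisol product captured by monoclonal antibody on protein A-coated SPA beads and read by scintillation proximity. IC50 reported.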
(SPA uses beads or plates that emit light when radiolabelled molecules are held near them.)

The target of test [2] is T1, 11-beta-hydroxysteroid dehydrogenase type 2 (Mus musculus, UniProt P51661).
T1 sequence (P51661 whole entry): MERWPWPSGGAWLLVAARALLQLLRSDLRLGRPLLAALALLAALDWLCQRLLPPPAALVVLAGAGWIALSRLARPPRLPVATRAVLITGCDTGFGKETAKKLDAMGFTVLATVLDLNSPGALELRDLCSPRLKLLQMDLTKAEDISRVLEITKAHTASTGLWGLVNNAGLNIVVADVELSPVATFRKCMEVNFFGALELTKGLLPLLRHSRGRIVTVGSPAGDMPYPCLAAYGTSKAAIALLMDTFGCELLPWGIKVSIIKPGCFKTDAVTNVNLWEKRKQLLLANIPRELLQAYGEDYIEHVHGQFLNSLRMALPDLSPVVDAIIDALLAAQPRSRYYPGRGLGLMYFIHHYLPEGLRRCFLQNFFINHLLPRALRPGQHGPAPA
In words: Inhibition of mouse 11beta-HSD2 overexpressed in microsomal fraction of HEK293 cells using [3H]-cortisol as substrate by scintillation proximity assay in presence of NAD+. In short, it runs like this: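 Enzyme was murine 11β-HSD2 full-length cDNA in pcDNA3, stably expressed in HEK-293 cells selected with G418 (700 μg/mL). Microsomes from these cells were incubated with [3H]cortisol, NAD+ and compound. Activity was read by scintillation proximity assay and IC50 reported.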

Test [3] deals with 11-beta-hydroxysteroid dehydrogenase 1 (Mus musculus, UniProt P50172). The experiment in a line: Inhibition of mouse 11beta-HSD1 overexpressed in microsomal fraction of HEK293 cells assessed as formation of [3H]-cortisol from [3H]-cortisone by scintillation proximity assay in presence of NADPH. The format is cell-based. An outline of the steps: as §1
Chain of 11-beta-hydroxysteroid dehydrogenase 1 (Mus musculus, UniProt P50172) (P50172 whole entry): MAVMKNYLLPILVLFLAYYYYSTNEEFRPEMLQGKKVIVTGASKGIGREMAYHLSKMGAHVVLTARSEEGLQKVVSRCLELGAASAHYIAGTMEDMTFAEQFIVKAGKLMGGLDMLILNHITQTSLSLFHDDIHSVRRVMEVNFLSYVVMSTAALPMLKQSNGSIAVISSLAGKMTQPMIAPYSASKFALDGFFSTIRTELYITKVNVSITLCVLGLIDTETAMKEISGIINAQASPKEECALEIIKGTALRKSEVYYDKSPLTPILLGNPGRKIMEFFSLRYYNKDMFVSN
For test [4], the target named is T2, 11-beta-hydroxysteroid dehydrogenase type 2 (Homo sapiens, UniProt P80365).
T2 sequence (P80365 whole entry): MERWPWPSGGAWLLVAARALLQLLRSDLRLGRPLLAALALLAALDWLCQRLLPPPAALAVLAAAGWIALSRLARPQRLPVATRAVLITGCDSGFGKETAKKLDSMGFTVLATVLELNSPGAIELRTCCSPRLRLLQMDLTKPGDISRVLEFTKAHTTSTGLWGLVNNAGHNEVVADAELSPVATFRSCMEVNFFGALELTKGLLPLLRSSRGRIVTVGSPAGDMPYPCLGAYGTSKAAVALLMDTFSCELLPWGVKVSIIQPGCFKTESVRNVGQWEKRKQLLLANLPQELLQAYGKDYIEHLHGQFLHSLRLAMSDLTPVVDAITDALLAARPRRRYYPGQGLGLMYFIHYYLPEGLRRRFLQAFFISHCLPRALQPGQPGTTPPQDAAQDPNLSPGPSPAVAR
The experiment in a line: Inhibition of human 11beta-HSD2 overexpressed in microsomal fraction of HEK293 cells using [3H]-cortisol as substrate by scintillation proximity assay in presence of NAD+.

Chain of 11-beta-hydroxysteroid dehydrogenase 1 (Homo sapiens, UniProt P28845) (P28845 whole entry): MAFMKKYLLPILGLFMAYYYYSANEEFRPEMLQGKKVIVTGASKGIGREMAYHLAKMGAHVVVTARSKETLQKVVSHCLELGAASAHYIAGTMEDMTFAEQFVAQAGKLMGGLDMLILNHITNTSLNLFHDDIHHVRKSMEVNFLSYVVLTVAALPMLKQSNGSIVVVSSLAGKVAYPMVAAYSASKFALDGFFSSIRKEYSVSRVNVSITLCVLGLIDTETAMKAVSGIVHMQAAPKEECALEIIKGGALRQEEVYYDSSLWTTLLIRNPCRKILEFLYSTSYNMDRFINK

Usually IC50 stands for the concentration at which inhibition is half-maximal. With `CO[C@@H]1CC(=O)[C@]2(C)[C@@H]1[C@H](O)C[C@@H]1[C@@]3(C)CC[C@H](O)C(C)(C)[C@@H]3CC[C@]12C`, the IC50 amounted to 194 nM in test [1], 292 µM in test [2] and 2.8 µM in test [3].

For `CO[C@@H]1CC(=O)[C@]2(C)[C@@H]1[C@H](OC(C)=O)C[C@@H]1[C@@]3(C)CC[C@H](O)C(C)(C)[C@@H]3CC[C@]12C`, the 50% inhibitory concentration (IC50) in test [1] was determined as 15.3 nM; in test [2], 155 µM; in test [3], 3.3 µM.

`CC(=O)O[C@@H]1C[C@@H]2[C@@]3(C)CC[C@H](O)C(C)(C)[C@@H]3CC[C@@]2(C)[C@]2(C)C(=O)C[C@@H](O)[C@@H]12`: the IC50 in test [1] was 75.5 nM; in test [2], > 1000 µM; in test [3], 4.7 µM.

As for `CC1(C)[C@@H](O)CC[C@]2(C)[C@H]3C[C@@H](O)[C@@H]4C=CC(=O)[C@@]4(C)[C@]3(C)CC[C@@H]12`, the 50% inhibitory concentration (IC50) in test [1] was 395 nM; in test [2], > 1000 µM; in test [3], 2.9 µM; in test [4], 284 µM.

With `CC(=O)O[C@@H]1C[C@@H]2[C@@]3(C)CC[C@H](O)C(C)(C)[C@@H]3CC[C@@]2(C)[C@]2(C)C(=O)C=C[C@@H]12`, the concentration for half-maximal inhibition (IC50) in test [1] is 34.1 nM; in test [2], 217 µM; in test [3] it was 7.2 µM.

(Values after ChEMBL document CHEMBL3421600, “Hupehenols A-E, selective 11β-hydroxysteroid dehydrogenase type 1 (11β-HSD1) inhibitors from Viburnum hupehense” (J Nat Prod, 2015).)
